By MIC is commonly meant the smallest concentration in the dilution series that meets the test's criterion for growth inhibition. The low end stands for greater potency, the high end for weaker potency.

Structures are written as SMILES. Converted amounts (≈) assume the structure as drawn. The source made the active and inactive calls.

The test system of data set [1] is Staphylococcus epidermidis. As to the kind of experiment: Antibacterial activity against Staphylococcus epidermidis H 6966/08 up to 500 uM after 24 to 48 hrs by microdilution broth method. Type of data set: functional, organism-based. A digest of the protocol:
(§1)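 Antibacterial screen with compound concentrations up to a highest level of 500 µM. Results expressed as MIC in µM.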
A general note: In broth dilution the organism is exposed to a series of concentrations in liquid medium.

In data set [2] the test system is Candida tropicalis. Description: Antifungal activity against Candida tropicalis 156 after 72 to 120 hrs by microdilution broth method. The class given is functional, organism-based.
Data set [3] has as its system Staphylococcus epidermidis. As to the kind of experiment: Antibacterial activity against Staphylococcus epidermidis H 6966/08 after 48 hrs by microdilution broth method. The class given is functional. The procedure, abridged:
as §1

For data set [4], the system named is Trichophyton mentagrophytes. As to the kind of experiment: Antifungal activity against Trichophyton mentagrophytes 445 after 72 to 120 hrs by microdilution broth method. The class given is functional, organism-based.
Data set [5] has as its system Mycobacterium tuberculosis. As to the kind of experiment: Antimycobacterial activity against Mycobacterium tuberculosis H37Rv CNCTC My 331/88 after 5 days by microplate alamar blue assay. The class given is functional. The note with it: H37Rv CNCTC My 331/88, 120 h. The procedure, abridged:
(§2)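 Microplate alamar blue assay run at pH 5.6, using conditions optimized for pyrazinamide. Strains came from the Czech National Collection of Type Cultures. MIC was read in µg/mL and converted to µM using molecular weight.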

The nature of data set [6]: Lipophilicity, log K of the compound by HPLC analysis. The class given is physicochemical.
Data set [7] concerns Mycobacterium kansasii. Description: Antimycobacterial activity against pyrazinamide-resistant Mycobacterium kansasii CNCTC My 235/80 after 5 days by microplate alamar blue assay. The class given is functional. The note with it: CNCTC My 235/80, 120 h. The procedure, abridged: as §2
A general note: Resazurin is reduced to fluorescent resorufin, in cell work by metabolically active cells.

Data set [8] deals with Mycobacterium avium. As to the kind of experiment: Antimycobacterial activity against pyrazinamide-resistant Mycobacterium avium CNCTC My 80/72 after 5 days by microplate alamar blue assay. The class given is functional. As to conditions: CNCTC My 80/72, 120 h. The procedure, abridged: as §2
For data set [9], the system named is Candida albicans. Description: Antifungal activity against Candida albicans ATCC 44859 after 72 to 120 hrs by microdilution broth method. Type of data set: functional, organism-based.
Data set [10] has as its system Klebsiella pneumoniae. Description: Antibacterial activity against Klebsiella pneumoniae D 11750/08 after 24 to 48 hrs by microdilution broth method. The class given is functional, organism-based. The procedure, abridged: as §1
Data set [11] relates to Pseudomonas aeruginosa. As to the kind of experiment: Antibacterial activity against Pseudomonas aeruginosa CCM 1961 after 24 to 48 hrs by microdilution broth method. Type of data set: functional, organism-based. The procedure, abridged: as §1
The subject of data set [12] is Trichophyton mentagrophytes. As to the kind of experiment: Antifungal activity against Trichophyton mentagrophytes after 72 to 120 hrs by microdilution broth method. The class given is functional, organism-based.
Data set [13] concerns Staphylococcus epidermidis. As to the kind of experiment: Antibacterial activity against methicillin-resistant Staphylococcus epidermidis H 5996/08 after 24 to 48 hrs by microdilution broth method. Type of data set: functional, organism-based.
Data set [14] has as its system Lichtheimia corymbifera. As to the kind of experiment: Antifungal activity against Absidia corymbifera 272 after 72 to 120 hrs by microdilution broth method. The class given is functional, organism-based.
The test system of data set [15] is Trichosporon asahii. As to the kind of experiment: Antifungal activity against Trichosporon asahii 1188 after 72 to 120 hrs by microdilution broth method. Type of data set: functional, organism-based.
For data set [16], the system named is Nakaseomyces glabratus. Description: Antifungal activity against Candida glabrata 20/I after 72 to 120 hrs by microdilution broth method. The class given is functional, organism-based.
The test system of data set [17] is Pichia kudriavzevii. As to the kind of experiment: Antifungal activity against Candida krusei E28 after 72 to 120 hrs by microdilution broth method. The class given is functional, organism-based.
For data set [18], the system named is Aspergillus fumigatus. As to the kind of experiment: Antifungal activity against Aspergillus fumigatus 231 after 72 to 120 hrs by microdilution broth method. The class given is functional, organism-based.
The subject of data set [19] is Mycobacterium avium. Description: Antimycobacterial activity against pyrazinamide-resistant Mycobacterium avium CNCTC My 152/73 after 5 days by microplate alamar blue assay. The class given is functional. As to conditions: CNCTC My 152/73, 120 h. A digest of the protocol: as §2
Data set [20] has as its system Staphylococcus aureus. As to the kind of experiment: Antibacterial activity against Staphylococcus aureus CCM 4516/08 after 24 to 48 hrs by microdilution broth method. Type of data set: functional, organism-based. A digest of the protocol:
as §1

The test system of data set [21] is Klebsiella pneumoniae. Description: Antibacterial activity against ESBL positive Klebsiella pneumoniae J 14368/08 after 24 to 48 hrs by microdilution broth method. The class given is functional, organism-based. The procedure, abridged: as §1
Data set [22] deals with Escherichia coli. Description: Antibacterial activity against Escherichia coli CCM 4517 after 24 to 48 hrs by microdilution broth method. Type of data set: functional, organism-based. The procedure, abridged: as §1
Data set [23] deals with Enterococcus sp. As to the kind of experiment: Antibacterial activity against Enterococcus sp. J 14365/08 after 24 to 48 hrs by microdilution broth method. Type of data set: functional, organism-based. A digest of the protocol: as §1

Consider `NC(=O)c1cncc(NCCCc2ccccc2)n1`, for which the outcome in [1], in [2], in data set [3], in data set [4], in data set [9] and in data set [10] was inactive. Further, the outcome in [11], in data set [12], in data set [13], in [14], in [15] and in [16] was inactive. Also, the outcome in data set [17], in data set [18], in data set [20], in [21], in data set [22] and in data set [23] was inactive. Moreover, the MIC in [5], in data set [7], in [8] and in data set [19] was over 100 µg/mL in each case. For the same molecule, the “log K” value in data set [6] is listed as 0.0741.

As to `CNc1cnc(C(N)=O)cn1`, the result in [1], in data set [2], in data set [3], in data set [4], in data set [9] and in data set [10] was inactive. The outcome in [11], in data set [12], in data set [13], in [14], in [15] and in data set [16] was inactive. Moreover, the result in [17], in [18], in [20], in [21], in data set [22] and in [23] was inactive. In addition, the MIC in [5], in data set [7], in data set [8] and in [19] was over 100 µg/mL in each case. In addition, the “log K” value in [6] is -0.6878.

In the case of `CCNc1cnc(C(N)=O)cn1`, the result in data set [1], in [2], in [3], in data set [4], in [9] and in data set [10] was inactive. Moreover, the result in [11], in [12], in [13], in data set [14], in data set [15] and in [16] was inactive. Moreover, the outcome in data set [17], in data set [18], in data set [20], in data set [21], in data set [22] and in [23] was inactive. The MIC in [5], in data set [7], in [8] and in data set [19] was over 100 µg/mL in each case. The “log K” value in [6] is -0.552.

`CCCCCCCNc1cncc(C(N)=O)n1`: the outcome in data set [1], in data set [2], in [3], in data set [4], in data set [9] and in data set [10] was inactive. In addition, the result in [11], in data set [12], in data set [13], in [14], in data set [15] and in data set [16] was inactive. Besides, the outcome in data set [17], in data set [18], in [20], in data set [21], in data set [22] and in data set [23] was inactive. Further, the MIC in data set [5] amounted to 106 µM; in [7] it was 212 µM; in data set [8] it was 100 µg/mL (≈ 423 µM); in data set [19], 100 µg/mL (≈ 423 µM). Further, the “log K” value in data set [6] stood at 0.4273.

Consider `NC(=O)c1cnc(NCCc2ccccc2)cn1`, for which the result in data set [1], in data set [2], in data set [3], in [4], in [9] and in data set [10] was inactive. Moreover, the result in data set [11], in data set [12], in [13], in data set [14], in data set [15] and in [16] was inactive. Moreover, the outcome in data set [17], in data set [18], in data set [20], in [21], in [22] and in data set [23] was inactive. Also, the MIC in data set [5] is 206 µM; in [7], 100 µg/mL; in [8], over 100 µg/mL; in data set [19], over 100 µg/mL. For the same molecule, in [6], the “log K” value is listed as -0.0382.

`CCNc1cncc(C(N)=O)n1`: the outcome in data set [1], in data set [2], in [3], in data set [4], in data set [9] and in data set [10] was inactive. The outcome in data set [11], in data set [12], in data set [13], in data set [14], in [15] and in data set [16] was inactive. For the same molecule, the result in data set [17], in data set [18], in data set [20], in data set [21], in [22] and in data set [23] was inactive. Besides, the minimal inhibitory concentration (MIC) in data set [5], in data set [7], in [8] and in data set [19] was over 100 µg/mL each time. In addition, the “log K” value in data set [6] is given as -0.6318.

With `CCCCCNc1cncc(C(N)=O)n1`, the outcome in data set [1], in data set [2], in data set [3], in data set [4], in data set [9] and in data set [10] was inactive. The result in [11], in data set [12], in [13], in [14], in data set [15] and in [16] was inactive. Further, the outcome in data set [17], in [18], in data set [20], in [21], in data set [22] and in [23] was inactive. In addition, the MIC in data set [5] was 100 µg/mL; in data set [7], over 100 µg/mL; in data set [8], over 100 µg/mL; in data set [19] it was over 100 µg/mL. The “log K” value in [6] was -0.0095.
